Measured values taken from ChEMBL document CHEMBL5375998, “New Genetically Engineered Derivatives of Antibacterial Darobactins Underpin Their Potential for Antibiotic Development” (J Med Chem, 2023).
In brackets after ≈: the same amount, converted by molar mass.

Key:
[1] = Binding affinity to Escherichia coli N-terminal 6 his tagged BamA barrel domain (421 to 810 residues) assessed as dissociation constant measured after 15 mins by microscale thermophoresis analysis
How it was run: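 Microscale thermophoresis with E. coli BamA at 50 nM in 50 mM HEPES pH 7.6, 5 mM MgCl2, 0.05% Tween. Ligand stock was in water and diluted in HEPES buffer. It was tested from the highest soluble concentration, mostly 2 mM, in 1:1 serial dilution over 16 samples. A labeling/fluorescence pretest was run for each sample.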

Acinetobacter baumannii [2] = assay: Antibacterial activity against Acinetobacter baumannii DSM-30007 assessed as reduction in bacterial growth measured after 24 hrs; format: functional
Acinetobacter baumannii [3] = assay: Antibacterial activity against Acinetobacter baumannii NCTC 13301 assessed as reduction in bacterial growth measured after 24 hrs; format: functional
Acinetobacter baumannii [4] = assay: Antibacterial activity against Acinetobacter baumannii ATCC 17978 assessed as reduction in bacterial growth measured after 24 hrs; format: functional
Pseudomonas aeruginosa [5] = assay: Antibacterial activity against multidrug resistant Pseudomonas aeruginosa 83979 clinical isolate assessed as reduction in bacterial growth measured after 24 hrs; format: functional
Pseudomonas aeruginosa [6] = assay: Antibacterial activity against multidrug resistant Pseudomonas aeruginosa 84389 clinical isolate assessed as reduction in bacterial growth measured after 24 hrs; format: functional
Pseudomonas aeruginosa [7] = assay: Antibacterial activity against Pseudomonas aeruginosa PA14 DSM 19882 assessed as reduction in bacterial growth measured after 24 hrs; conditions: PA14 DSM 19882, 24 h

Compound | Kd [1] [µM] | MIC (Acinetobacter baumannii [2]) [µg/mL] | MIC (Acinetobacter baumannii [3]) [µg/mL] | MIC (Acinetobacter baumannii [4]) [µg/mL] | MIC (Pseudomonas aeruginosa [5]) [µg/mL] | MIC (Pseudomonas aeruginosa [6]) [µg/mL] | MIC (Pseudomonas aeruginosa [7]) [µg/mL]
C[C@@H](O)[C@@H]1NC(=O)[C@H]2NC(=O)[C@H](CC(N)=O)NC(=O)[C@@H](N)Cc3c[nH]c4c(cccc34)O[C@@H]2c2c[nH]c3cc(ccc23)[C@H](CCCN)[C@@H](C(=O)N[C@@H](CCC(N)=O)C(=O)N[C@@H](Cc2c[nH]c3ccccc23)C(=O)O)NC1=O | 2.2 | – | – | – | – | – | –
N=C(N)NCCC[C@H](NC(=O)[C@H]1NC(=O)[C@H](CO)NC(=O)[C@H]2NC(=O)[C@H](CCC(N)=O)NC(=O)[C@@H](N)Cc3c[nH]c4c(cccc34)O[C@@H]2c2c[nH]c3cc(ccc23)[C@@H]1CCCN)C(=O)N[C@@H](Cc1c[nH]c2ccccc12)C(=O)O | – | 2 (≈ 1.84 µM) | 8 (≈ 7.35 µM) | 16 (≈ 14.7 µM) | 8 (≈ 7.35 µM) | 16 (≈ 14.7 µM) | 16 (≈ 14.7 µM)
C[C@@H](O)[C@@H]1NC(=O)[C@H]2NC(=O)[C@H](CC(=O)O)NC(=O)[C@@H](N)Cc3c[nH]c4c(cccc34)O[C@@H]2c2c[nH]c3cc(ccc23)[C@H](CCCN)[C@@H](C(=O)N[C@@H](CCCNC(=N)N)C(=O)N[C@@H](Cc2c[nH]c3ccccc23)C(=O)O)NC1=O | 22.6 | – | – | – | – | – | –
